The text below walks through data of ChEMBL document CHEMBL5257094, “Synthesis and analysis of novel catecholic ligands as inhibitors of catechol-O-methyltransferase” (Bioorg Med Chem Lett, 2023).

By inhibition is commonly meant how much of the control response was suppressed. For orientation: pKa means the pH at which an ionisable group is half protonated. A low value points to a group that gives up its proton readily.

Calls of active or inactive are those of the source. No cut-off for these calls is given here.

The target of data set [1] is T1, Catechol O-methyltransferase (Homo sapiens) (UniProt P21964).
T1 sequence (whole entry): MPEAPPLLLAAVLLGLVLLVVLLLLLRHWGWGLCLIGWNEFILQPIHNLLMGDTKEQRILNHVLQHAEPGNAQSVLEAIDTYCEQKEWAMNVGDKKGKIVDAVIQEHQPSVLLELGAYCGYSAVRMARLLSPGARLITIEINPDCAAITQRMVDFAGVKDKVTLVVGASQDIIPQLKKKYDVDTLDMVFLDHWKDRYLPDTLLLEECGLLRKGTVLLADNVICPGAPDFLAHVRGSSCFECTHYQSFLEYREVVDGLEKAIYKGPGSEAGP
As to the kind of experiment: Inhibition of S-COMT (unknown origin) assessed as scopoletin formation by measuring fluorescence using 6,7-dihydroxycoumarin as substrate at 100 uM and measured for 60 mins by fluorescence based microplate reader assay. The method in brief:
(§1)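 Soluble COMT (S-COMT) activity was run at 37 °C and pH 7.4. The substrate was aesculetin (6,7-dihydroxycoumarin) at 6 μM, which methylation converts to fluorescent scopoletin. Fluorescence was read over 60 min. Test catechols were added at 10 μM or 100 μM. Each was assayed at least in triplicate, and the signal was normalized to the no-inhibitor aesculetin fluorescence.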

The target of data set [2] is T1, Catechol O-methyltransferase (Homo sapiens). The data set can be described thus: Inhibition of S-COMT (unknown origin) assessed as scopoletin formation by measuring fluorescence using 6,7-dihydroxycoumarin as substrate at 10 uM and measured for 60 mins by fluorescence based microplate reader assay. In outline:
as §1

A short description of data set [3]: Stability of compound in phosphate buffer at 7.4 assessed as drug degradation incubated for 1 hr by HPLC analysis. Particulars: for Stability: buffer, pH 7.4, 1 h; for degraded at 1 h: phosphate buffer, pH 7.4, read-out: Drug degradation. The data set is classed as physicochemical. In outline:
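Compounds were incubated at assay conditions, 37 °C in phosphate buffer at pH 7.4, for 1 hour. Degradation was then assessed by HPLC analysis.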

The nature of data set [4]: Dissociation constant, pKa of compound pH 3.01 to 12.36 at 0.2 mM by spectroscopic analysis. It counts as physicochemical. The method in brief:
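Five-buffer series in which CHES replaced Borax over pH 8.2–10.8, with KCl buffers added to widen the range. Compound dissolved in each buffer across pH 3.01–12.36 to a final 0.2 mM. Absorbance was read, normalized, and fitted to give the first and, where determinable, second catechol hydroxyl pKa.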

On to `NCCc1cc(O)c(O)cc1Br`, for which the inhibition result in data set [1] and in data set [2] was “inactive” throughout. Besides, the Stability result in data set [3] is recorded as “Stable”.

Consider `N#Cc1ccc(O)c(O)c1`, for which the pKa at 200 µM in data set [4] turned out to be 7.45. The inhibition entry in data set [1] is “Active”. For the same molecule, the inhibition entry in data set [2] is “inactive”. The Stability result in data set [3] is “Stable”.

For the molecule `Oc1cc2c(cc1O)CNCC2`, the inhibition entry in data set [1] and in data set [2] was “inactive” throughout. In addition, the Stability entry in data set [3] is on record as “Unstable”.

`N#CCc1ccc(O)c(O)c1`: the pKa at 200 µM in data set [4] stood at 9.6. Also, in data set [1], the inhibition entry is “Active”. The inhibition result in data set [2] was “inactive”. For the same molecule, the Stability entry in data set [3] is “Stable”.

`N#CCc1cc(O)c(O)cc1[N+](=O)[O-]` came in with a pKa at 200 µM in data set [4] of 6.23. For the same molecule, the inhibition entry in data set [1] and in data set [2] was “Active” each time. Further, the degraded at 1 h in data set [3] was less than 5%.

In the case of `N#Cc1cc(O)c(O)cc1CCN`, the inhibition in data set [1] is 30%. Moreover, in data set [2], the inhibition entry was “inactive”. Further, the Stability result in data set [3] is listed as “Stable”.

In the case of `NCCc1cc(O)c(O)cc1O` [OXIDOPAMINE], in data set [1], the inhibition result was “Active”. Further, in data set [2], the inhibition result was “inactive”. The degraded at 1 h in data set [3] was greater than 40%.

`N#CCCc1cc(O)c(O)cc1[N+](=O)[O-]`: the inhibition result in data set [1] was “Active”. The inhibition result in data set [2] was “inactive”. The Stability entry in data set [3] is “Stable”.

`N#CCCc1ccc(O)c(O)c1`: the inhibition entry in data set [1] is “Active”. For the same molecule, the inhibition result in data set [2] was “inactive”. Moreover, in data set [3], the Stability entry is reported as “Unstable”.

As to `NCCc1ccc(O)c(O)c1` [DOPAMINE], the pKa at 200 µM in data set [4] turned out to be 8.66. For the same molecule, the Stability entry in data set [3] is on record as “Stable”.

With `NCCc1cc(O)c(O)cc1C(=O)O`, the inhibition entry in data set [1] and in data set [2] was “inactive” in each case. Besides, the Stability result in data set [3] is recorded as “Stable”.

Take `NCCc1cc(O)c(O)cc1[N+](=O)[O-]`: in data set [4], the pKa at 200 µM came out at 6.33. In data set [1], the inhibition was determined as 50%. Moreover, the inhibition entry in data set [2] is “inactive”. Also, in data set [3], the Stability result is on record as “Stable”.
